Data on three molecules can be found in ChEMBL document CHEMBL3779799, “Antifibrotic and anticancer action of 5-ene amino/iminothiazolidinones” (Eur J Med Chem, 2016).

In data set [1] the test system is HFL1. In words: Antifibrotic activity in HFL1 cells assessed as inhibition of cell viability after 48 hrs by sulforhodamine B assay. The following applies: Homo sapiens, HFL1, 48 h. The data set is classed as functional, cell-based. The gist of the method:
(§1)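 HFL-1 human fetal lung fibroblasts (DMEM, 10% FCS, passages 14–18) seeded at 8000 cells/well, attached overnight, then exposed to a range of concentrations for 48 h in triplicate. Cells were fixed with TCA and stained with 0.4% SRB, bound dye was solubilized in Tris, and OD was read at 570 nm relative to control.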

Data set [2] is described as follows: Cytotoxicity against human SF295 cells assessed as cell growth at 10^-5 M after 48 hrs by sulforhodamine B assay relative to control. The data set is classed as functional. The following applies: SF-295, 48 h, read-out: Activity. The method, boiled down:
(§2)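 NCI ~60 human tumor cell line one-dose screen covering nine cancer types. Cells were preincubated 24–48 h, then exposed to compound at 10^-5 M for 48 h. SRB protein staining was the endpoint, and growth percent was calculated versus untreated control cells.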

Data set [3] deals with HFL1. In words: Antifibrotic activity in HFL1 cells assessed as inhibition of cell viability at >1 uM after 48 hrs by sulforhodamine B assay relative to control. The data set is classed as functional. The following applies: Homo sapiens, HFL1, 48 h. The gist of the method:
as §1

For data set [4], the system named is MDA-MB-435. In words: Cytotoxicity against human MDA-MB-435 cells assessed as cell growth at 10^-5 M after 48 hrs by sulforhodamine B assay relative to control. The data set is classed as functional. The following applies: MDA-MB-435, 48 h, read-out: Activity. The method, boiled down: as §2
Data set [5] in a line: Cytotoxicity against human NCI60 cells assessed as cell growth at 10^-5 M after 48 hrs by sulforhodamine B assay relative to control. The data set is classed as functional. The conditions noted are these: NCI60, 48 h, read-out: Activity. The method, boiled down: as §2
Data set [6] is described as follows: Cytotoxicity against human SNB75 cells assessed as cell growth at 10^-5 M after 48 hrs by sulforhodamine B assay relative to control. The data set is classed as functional. The following applies: SNB-75, 48 h, read-out: Activity. The gist of the method:
as §2

Another data set deals with U-251. In words: Growth inhibition of human U251 cells after 48 hrs by sulforhodamine B assay. The data set is classed as functional. The conditions noted are these: U-251, 48 h. The gist of the method: (§3)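 NCI ~60-cell-line panel with five 10-fold dilutions (10^-4 to 10^-8 M) and 48 h continuous exposure, using an SRB endpoint. Percentage growth was derived from time-zero, control and treated absorbances. […] Values are expressed as > or < when outside the tested range.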

Data set [7] in a line: Growth inhibition of human OVCAR3 cells after 48 hrs by sulforhodamine B assay. The data set is classed as functional. The following applies: OVCAR-3, 48 h. The gist of the method:
as §3

The nature of data set [8]: Growth inhibition of human RPMI8226 cells after 48 hrs by sulforhodamine B assay. The data set is classed as functional. The following applies: RPMI-8226, 48 h. The gist of the method: as §3
Data set [9] is described as follows: Growth inhibition of human SW620 cells after 48 hrs by sulforhodamine B assay. The following applies: SW-620, 48 h. The data set is classed as functional. The gist of the method: as §3
In the next data set the test system is KM12. In words: Growth inhibition of human KM12 cells after 48 hrs by sulforhodamine B assay. The data set is classed as functional. The conditions noted are these: KM12, 48 h. The gist of the method: as §3
In a further data set the test system is SR. As to the kind of experiment: Growth inhibition of human SR cells after 48 hrs by sulforhodamine B assay. The data set is classed as functional. The gist of the method: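 NCI 60-cell-line panel, five-dose screen: cells inoculated and preincubated 24-48 h, then exposed continuously for 48 h to five 10-fold dilutions from 10^-4 to 10^-8 M. Protein measured by SRB staining at time zero, in untreated control and in treated wells.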

Data set [10] is described as follows: Growth inhibition of human HCT116 cells after 48 hrs by sulforhodamine B assay. The data set is classed as functional. The conditions noted are these: HCT-116, 48 h. The gist of the method: (§4)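 NCI ~60-cell-line panel with five 10-fold dilutions (10^-4 to 10^-8 M) and 48 h continuous exposure, using an SRB endpoint. Percentage growth was derived from time-zero, control and treated absorbances. Values are expressed as > or < when outside the tested range.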

Another data set concerns MCF7. In words: Growth inhibition of human MCF7 cells after 48 hrs by sulforhodamine B assay. The data set is classed as functional. The conditions noted are these: MCF7, 48 h. The gist of the method: as §3
Data set [11] is described as follows: Growth inhibition of human NCI60 cells after 48 hrs by sulforhodamine B assay. The data set is classed as functional. The conditions noted are these: NCI60, 48 h. The gist of the method:
as §4

In data set [12] the test system is MDA-MB-435. In words: Growth inhibition of human MDA-MB-435 cells after 48 hrs by sulforhodamine B assay. The data set is classed as functional. The conditions noted are these: MDA-MB-435, 48 h. The gist of the method:
as §3

Data set [13] is described as follows: Cytotoxicity against human MOLT4 cells assessed as cell growth at 10^-5 M after 48 hrs by sulforhodamine B assay relative to control. The following applies: MOLT-4, 48 h, read-out: Activity. The data set is classed as functional. The method, boiled down: as §2
A short description of data set [14]: Antioxidant activity assessed as inhibition of superoxide anion generation measured for 3 mins by nitro blue tetrazolium assay. The data set is classed as physicochemical. The gist of the method: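 Cell-free superoxide generated by xanthine (1 mM) and xanthine oxidase (0.11 U/mL), with NBT (50 µM) as detector. Compounds in DMSO were tested up to 10 µM, with DMSO held at 0.1%. NBT reduction rate (dA560/dt) was read spectrophotometrically over 3 min from the linear part.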

For a further data set, the system named is NCI-H522. In words: Cytotoxicity against human NCI-H522 cells assessed as cell growth at 10^-5 M after 48 hrs by sulforhodamine B assay relative to control. The data set is classed as functional. The following applies: NCI-H522, 48 h, read-out: Activity. The gist of the method:
as §2

Data set [15] is described as follows: Cytotoxicity against human UO31 cells assessed as cell growth at 10^-5 M after 48 hrs by sulforhodamine B assay relative to control. The data set is classed as functional. The following applies: UO-31, 48 h, read-out: Activity. The method, boiled down:
as §2

Data set [16] can be described thus: Cytotoxicity against human RPMI8226 cells assessed as cell growth at 10^-5 M after 48 hrs by sulforhodamine B assay relative to control. The data set is classed as functional. The following applies: RPMI-8226, 48 h, read-out: Activity. The method, boiled down:
as §2

The mark [17] stands for this setting: read-out: LC50 (the source's name).

Each structure is given as a SMILES string. pIC50: −log10 of the molar value.

As for `COc1ccc(-c2nnc(NC3=NC(=O)/C(=C/c4ccc(N(C)C)cc4)S3)o2)cc1`, the negative logarithm of the IC50 (pIC50) in the data set on HFL1 [1] was 6.82. For the same molecule, the growth at 10 µM came out at 69.8% in data set [2], 47.8% with MDA-MB-435 [4], 92.8% in data set [5] and 60.4% in data set [6]. Also, the Emax in the data set on HFL1 [3] came out at 52.4%.
Take `O=C1N=C(Nc2ccc(O)cc2)S/C1=C\c1ccccc1`: the negative-log IC50 (pIC50) in the data set with HFL1 [1] is 7.05. For the same molecule, the GI50 in the data set on U-251 was 680 nM; in data set [7] it was 710 nM; in data set [8] it was 600 nM; in data set [9], 470 nM; with KM12, 870 nM; in the data set with SR, 90 nM. In addition, the GI50 is 320 nM in [10], 250 nM in the data set with MCF7, 12900 nM in data set [11] and 210 nM in the data set with MDA-MB-435 [12]. Besides, in the data set on U-251, the LC50 (concentration killing 50% of cells) is over 100000 nM. The TGI (in the data set on U-251; in data set [7]; in data set [8]; in [9]; in the data set on KM12; in data set [10]) was over 100000 nM each time. The TGI is over 100000 nM in the data set with MCF7, 89100 nM in [11] (read-out: pTGI (converted)) and 920 nM in the data set with MDA-MB-435 [12]. Moreover, the CC50 (in [7] (setting [17]); in [8] (setting [17]); in [9] (setting [17]); with KM12 (setting [17]); in the data set with SR (setting [17]); in [10] (setting [17])) was over 100000 nM in each case. For the same molecule, the CC50 in the data set on MCF7 (setting [17]) is over 100000 nM; in [11] (read-out: pLC50 (the source's name) (converted)), 100000 nM; with MDA-MB-435 [12] (setting [17]), over 100000 nM. Moreover, the Emax in the data set on HFL1 [3] was 23.8%.
In the case of `CN(C1=NC(=O)/C(=C2/C(=O)Nc3ccccc32)S1)c1ccc(O)cc1`, the pIC50 in the data set on HFL1 [1] is 5.75; in data set [14] it was 6.46. For the same molecule, the growth at 10 µM in data set [13] worked out at 60.2%; with NCI-H522, 65.2%; in data set [15] it was 21.4%; in [5], 85.6%; in [16], 55.2%. In addition, the Emax in data set [14] (0.05 h) came out at 71.7%; with HFL1 [3] it was 27.3%.
